Source: ChEMBL document CHEMBL4354861, “Re-Evaluating the Mechanism of Action of α,β-Unsaturated Carbonyl DUB Inhibitors b-AP15 and VLX1570: A Paradigmatic Example of Unspecific Protein Cross-linking with Michael Acceptor Motif-Containing Drugs” (J Med Chem, 2020)
Calls of active or inactive are those of the source. The rule behind the calls is not given here.

Assays:
[1] = target: Ubiquitin carboxyl-terminal hydrolase 14 (Homo sapiens) (UniProt P54578); test: Inhibition of USP14 in intact human HeLa cells assessed as induction of formation of high molecular weight complexes with USP14 at 10 uM in presence of glutathione incubated for 2 hrs by immunoblot analysis; format: cell-based
Ubiquitin carboxyl-terminal hydrolase 14 (Homo sapiens), sequence (P54578 whole entry): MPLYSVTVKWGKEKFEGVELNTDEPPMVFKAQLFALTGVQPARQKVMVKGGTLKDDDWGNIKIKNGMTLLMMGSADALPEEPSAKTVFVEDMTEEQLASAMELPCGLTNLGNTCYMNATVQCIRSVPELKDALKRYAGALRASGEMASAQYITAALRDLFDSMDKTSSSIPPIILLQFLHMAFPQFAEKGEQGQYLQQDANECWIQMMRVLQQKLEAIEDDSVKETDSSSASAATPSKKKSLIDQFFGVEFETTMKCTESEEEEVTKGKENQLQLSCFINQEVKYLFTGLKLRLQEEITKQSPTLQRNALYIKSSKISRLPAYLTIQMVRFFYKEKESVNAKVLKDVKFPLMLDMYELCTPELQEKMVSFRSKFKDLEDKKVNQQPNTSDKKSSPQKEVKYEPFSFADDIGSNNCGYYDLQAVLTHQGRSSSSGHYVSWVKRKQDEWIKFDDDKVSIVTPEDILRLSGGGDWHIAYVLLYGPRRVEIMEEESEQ
In short: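 Intact HeLa cells (DMEM, 10% FBS, about 80% confluent) treated 2 h with vehicle or 10 μM compound, with or without 10 mM DTT or 10 mM GSH. Cells washed in cold PBS and lysed in RIPA with protease and phosphatase inhibitors. High-MW species detected by SDS-PAGE immunoblot; shorter exposures served as loading control.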

Homo sapiens = species on record: Homo sapiens; test: Inhibition of purified 19S proteasome (unknown origin) assessed as reduction in cleavage of luminescent substrate Ub-AML at 100 uM

Q: With `C=CC(=O)N1C/C(=C\c2ccc([N+](=O)[O-])cc2)C(=O)/C(=C/c2ccc([N+](=O)[O-])cc2)C1` as the compound, how does the inhibition [1] read?
A: inactive

Q: And the inhibition (Homo sapiens)?
A: Active
